According to paper PMC10582660 (Clinical and Translational Science, 2023):
Where two headings read alike, the source gives them in different places. Marks after values point to notes of the source that are not given here.

What was measured:
[1] = assay type: in vivo, human; settings: for AUC0–96h, geometric mean (CV%) / AUC0–48h, geometric mean (CV%) / t 1/2, geometric mean (CV%) / t max,1, median (range): plasma, raloxifene 60 mg oral
In short: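 Open-label fixed-sequence crossover in 16 healthy adults (8 male, 8 female), arms ≥7 days apart, fasted from midnight. Oral 60 mg test compound tablet with 240 mL water at 50°C (baseline) or brewed green tea. Acute: tea (one bag, 240 mL water, 80°C, 3 min, cooled to 50°C) given with dose, then at 4 and 8 h. Chronic: tea three times daily for 4 days, then day 5 as acute.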

[2] = Follow-up exploratory clinical study: plasma pharmacokinetics; assay type: in vivo, human; settings: follow-up study; for AUC0–48h green tea/baseline ratio (90% CI) / Cmax,1 green tea/baseline ratio (90% CI): acute green tea vs baseline; for AUC0–48h, geometric mean (CV%) / t max,1, median (range) / Cmax: plasma; for Cmax: read-out: Cmax,1, geometric mean (CV%)
In short: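 Six healthy adults (3 male, 3 female) in sequential arms ≥7 days apart: oral test compound with water, then with acute brewed green tea, then tea alone. Plasma sampled 0–48 h at the main-study times. Analysed by UHPLC–MS/MS for parent and glucuronides. […] Green tea/baseline ratios on log-transformed data, paired two-tailed t-test.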

[3] = 16 healthy adults, baseline (water)

| Metabolite‐to‐parent AUC0–96h ratio, geometric mean (CV%) ([1]; acute green tea) | AUC0–48h green tea/baseline ratio (90% CI) ([1]; acute green tea vs baseline) | AUC0–96h green tea/baseline ratio (90% CI) ([1]; acute green tea vs baseline) | Cmax,1 green tea/baseline ratio (90% CI) ([1]; acute green tea vs baseline) | t 1/2 green tea/baseline ratio (90% CI) ([1]; acute green tea vs baseline) | Metabolite‐to‐parent AUC0–96h ratio, geometric mean (CV%) ([1]; baseline (water)) | Metabolite‐to‐parent AUC0–96h ratio, geometric mean (CV%) ([1]; chronic green tea) | AUC0–48h green tea/baseline ratio (90% CI) ([1]; chronic green tea vs baseline) | AUC0–96h green tea/baseline ratio (90% CI) ([1]; chronic green tea vs baseline) | Cmax,1 green tea/baseline ratio (90% CI) ([1]; chronic green tea vs baseline) | t 1/2 green tea/baseline ratio (90% CI) ([1]; chronic green tea vs baseline) | AUC0–96h, geometric mean (CV%) [1, 3] | AUC0–48h, geometric mean (CV%) ([1]; acute green tea) | AUC0–96h, geometric mean (CV%) ([1]; acute green tea) | t 1/2, geometric mean (CV%) ([1]; acute green tea) | t max,1, median (range) ([1]; acute green tea) | AUC0–48h, geometric mean (CV%) ([1]; baseline (water)) | t 1/2, geometric mean (CV%) ([1]; baseline (water)) | t max,1, median (range) ([1]; baseline (water)) | AUC0–48h, geometric mean (CV%) ([1]; chronic green tea) | Structure (SMILES) | also measured |
| --- | --- | --- | --- | --- | --- | --- | --- | --- | --- | --- | --- | --- | --- | --- | --- | --- | --- | --- | --- | --- | --- |
| 161 (36) | 0.54 (0.43–0.68) | 0.57 (0.45–0.73) | 0.42 (0.31–0.57) | 0.91 (0.72–1.16) | 160 (34) | 159 (34) | 0.57 (0.43–0.76) | 0.65 (0.51–0.82) | 0.46 (0.31–0.70) | 0.92 (0.72–1.18) | 2350 (45) nM‐h | 1080 (55) nM‐h | 1350 (69)** nM‐h | 15.9 (66) h | 1.5 (0.5–6) h | 1990 (48) nM‐h | 17.0 (57)^b h | 1.25 (0.25–4) h | 1134 (56) nM‐h | O=C(c1ccc(OCCN2CCCCC2)cc1)c1c(-c2ccc(O[C@@H]3O[C@H](C(=O)O)[C@@H](O)[C@H](O)[C@H]3O)cc2)sc2cc(O)ccc12 [Raloxifene 4′‐glucuronide, raloxifene 4′‐glucuronide] | AUC0–96h, geometric mean (CV%) ([1]; chronic green tea): 1520 (76)* nM‐h; t 1/2, geometric mean (CV%) ([1]; chronic green tea): 15.6 (48)^b h; t max,1, median (range) ([1]; chronic green tea): 1.25 (0.5–3) h; Metabolite‐to‐parent AUC0–48h ratio, geometric mean (CV%) ([2]; acute green tea): 184 (25); AUC0–48h green tea/baseline ratio (90% CI) [2]: 0.93 (0.81–1.06); Cmax,1 green tea/baseline ratio (90% CI) [2]: 0.79 (0.68–0.93); Metabolite‐to‐parent AUC0–48h ratio, geometric mean (CV%) ([2]; baseline): 179 (23); AUC0–48h, geometric mean (CV%) ([2]; acute green tea): 1368 (50) ^* nM‐h; t max,1, median (range) ([2]; acute green tea): 1 (0.5–1) h; t max,1, median (range) ([2]; baseline): 1.25 (1–3) h; AUC0–48h, geometric mean (CV%) ([2]; six healthy adults, baseline): 1473 (50) nM‐h; Cmax ([2]; acute green tea): 75 nM; Cmax ([2]; baseline): 94.4 nM |
| 39 (43) | 0.57 (0.45–0.74) | 0.60 (0.47–0.77) | 0.38 (0.23–0.63) | 1.08 (0.90–1.31) | 37 (45) | 37 (44) | 0.59 (0.43–0.79) | 0.67 (0.53–0.86) | 0.50 (0.35–0.73) | 0.92 (0.76–1.12) | 535 (48) nM‐h | 255 (68) nM‐h | 324 (79)* nM‐h | 20.5 (36)^b h | 1.5 (0.5–4) h | 444 (56) nM‐h | 18.9 (40)^b h | 1.5 (1–4) h | 261 (57) nM‐h | O=C(c1ccc(OCCN2CCCCC2)cc1)c1c(-c2ccc(O)cc2)sc2cc(O[C@@H]3O[C@H](C(=O)O)[C@@H](O)[C@H](O)[C@H]3O)ccc12 [Raloxifene 6‐glucuronide, raloxifene 6‐glucuronide] | AUC0–96h, geometric mean (CV%) ([1]; chronic green tea): 360 (78) nM‐h; t 1/2, geometric mean (CV%) ([1]; chronic green tea): 17.8 (46)^c h; t max,1, median (range) ([1]; chronic green tea): 1.5 (1–6) h; Metabolite‐to‐parent AUC0–48h ratio, geometric mean (CV%) ([2]; acute green tea): 22 (50); AUC0–48h green tea/baseline ratio (90% CI) [2]: 0.88 (0.73–1.06); Cmax,1 green tea/baseline ratio (90% CI) [2]: 0.73 (0.60–0.88); Metabolite‐to‐parent AUC0–48h ratio, geometric mean (CV%) ([2]; baseline): 23 (47); AUC0–48h, geometric mean (CV%) ([2]; acute green tea): 166 (61) nM‐h; t max,1, median (range) ([2]; acute green tea): 1 (1–3) h; t max,1, median (range) ([2]; baseline): 1.25 (1–3) h; AUC0–48h, geometric mean (CV%) ([2]; six healthy adults, baseline): 189 (46) nM‐h; Cmax ([2]; acute green tea): 6.85 nM; Cmax ([2]; baseline): 9.39 nM |
